Source: PubChem BioAssay
MBD2 inh: blocks human MBD2 binding to methylated DNA; inhibition, % at 4.4 µM; Q9UBB5; actives 0.31% (n = 370,000); TR-FRET, MBD2 binding to methylated oligonucleotide; in the data active = inhibition above about 13%
Target sequence (Q9UBB5 whole entry, looked up): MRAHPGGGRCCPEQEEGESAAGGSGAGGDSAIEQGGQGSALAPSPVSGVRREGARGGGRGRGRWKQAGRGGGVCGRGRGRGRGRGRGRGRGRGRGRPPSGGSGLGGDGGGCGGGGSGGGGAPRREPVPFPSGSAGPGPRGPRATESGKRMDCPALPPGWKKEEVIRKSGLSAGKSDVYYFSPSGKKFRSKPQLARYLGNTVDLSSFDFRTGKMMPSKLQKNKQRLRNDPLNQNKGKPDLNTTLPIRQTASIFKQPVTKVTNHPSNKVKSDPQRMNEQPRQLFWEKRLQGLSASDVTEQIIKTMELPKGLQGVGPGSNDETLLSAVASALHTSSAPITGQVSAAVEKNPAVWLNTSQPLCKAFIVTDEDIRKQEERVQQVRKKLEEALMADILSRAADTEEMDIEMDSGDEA
Beta2AR agonist: human beta-2 adrenergic receptor agonism by FAP; P07550; Am2.2-beta2AR cells, FAP receptor internalization, flow cytometry; response, % (test concentration not listed); actives 0.43% (n = 340,000);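 active = response above a set limit, near 3 SD of response in nonfluorescent compounds, cut at about 42% in these data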
UHRF1 MBD2 ctr: human UHRF1 methylated DNA binding inhibitors; Q96T88; UHRF1 binding to methylated oligo, TR-FRET; inhibition, % at 4.4 µM; actives 0.75% (n = 370,000); AID 687016;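 also: UHRF1 SRA domain binding a hemimethylated CpG hairpin DNA probe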
Rin1-Abl PPI inh: human Rin1-Abl interaction inhibition; actives 0.4% (n = 360,000); inhibition, % at 7.35 µM; P00519+Q13671; TR-FRET Rin1/Abl binding, biochemical; in the data active = inhibition above about 5%, passing the limit was not always enough
Arr AP2 block: blocks beta-arrestin peptide binding to AP2 adaptin. FITC-arrestin peptide / GST-AP2 beads, flow cytometry; AP2 beta2 appendage carries R879A mutation. inhibition, % at 10 µM. actives 0.31% (n = 340,000);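 active = inhibition above a set limit, near 3 SD of compounds lacking own fluorescence, cut at about 54% in these data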
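Material – GST-tagged AP2 beta2-adaptin appendage (R879A) on 4 µm glutathione beads · Probe or stimulus – fluorescein-tagged arrestin peptide at 50 nM final · Timing – 12 min plus 1 h, RT · Detection – bead flow cytometry, FITC channel · Read-out basis – inhibition as reduced fluorescein signal on beads, percent · Medium – PBS plus Tween 20 (0.05%) and BSA (0.1%)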
ABHD5-PLIN5 inh: blocks binding of human ABHD5 to perilipin-5; actives 0.78% (n = 360,000); Q00G26+Q8WTS1; AID 602281; Split G. princeps luciferase complementation, luminescence, 4 h; inhibition, % at 4 µM;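 active = inhibition above the mean inhibition across every tested compound plus 3 SD, cut at about 22% in these data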
UHRF1 DNA bind: counter-screen for MBD2 inhibitors: human UHRF1 methylated DNA binding inhibitors | shares compounds with MBD2 inh | UHRF1 binding to methylated oligonucleotide, TR-FRET | inhibition, % at 4.4 µM | actives 25% (n = 1,000) | AID 720530;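 also: UHRF1 SRA domain binding a labeled hemimethylated CpG hairpin DNA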
MBD2 confirm: confirmation of human MBD2-DBD methylated oligonucleotide binding inhibitors; actives 26% (n = 1,000); shares compounds with MBD2 inh; TR-FRET MBD2-DBD binding to methylated oligonucleotide; inhibition, % at 4.4 µM; in the data active = inhibition above about 14%
Numbers stand for hits. This is a sample that favours compounds with a hit; in the whole collection about 2.5% have one here. Rule as the data show it, unless noted: active = inhibition above about 21%; inactive = the rest.

For Cc1ccc(-c2nc3s/c(=C\c4ccco4)c(=O)n3n2)cc1 the results were MBD2 inh 15, Beta2AR agonist inactive, UHRF1 MBD2 ctr 30, Rin1-Abl PPI inh inactive, Arr AP2 block inactive, ABHD5-PLIN5 inh inactive, UHRF1 DNA bind inactive and MBD2 confirm inactive.
Screening CCCN1CCS(=O)(=O)N(Cc2cn(Cc3ccc(Cl)cc3)nn2)C(C(=O)OC)C1 (stereo not drawn) returned MBD2 inh inactive and UHRF1 MBD2 ctr inactive.
COc1ccc(C=O)c(OCc2cn(CC(=O)c3ccc(O)cc3)nn2)c1 was read as MBD2 inh 14, Beta2AR agonist inactive, UHRF1 MBD2 ctr 23, Rin1-Abl PPI inh inactive, Arr AP2 block inactive, ABHD5-PLIN5 inh inactive, UHRF1 DNA bind inactive and MBD2 confirm inactive.
`CCOC(=O)[C@]12CCCCC/C=C\1N(CCc1ccc(Cl)cc1)C(=O)[C@H]2CC(=O)NCCCOC` gave MBD2 inh inactive and UHRF1 MBD2 ctr inactive.
Screening CC1=NOC(=O)/C1=C\c1ccc(-c2ccc(Br)cc2C(=O)O)o1 returned MBD2 inh inactive, Beta2AR agonist inactive, UHRF1 MBD2 ctr inactive, Rin1-Abl PPI inh inactive, Arr AP2 block inactive and ABHD5-PLIN5 inh inactive.
For CC(C)(C)NC(=O)C(c1ccc(-c2ccccc2)cc1)n1c(=O)c(-c2ccccc2)nc2ccccc21 (stereo not drawn) the results were MBD2 inh inactive, UHRF1 MBD2 ctr inactive and ABHD5-PLIN5 inh inactive.
CC(c1ccccc1)N1CC[C@H]2C=CC[C@@H](C(=O)Nc3ccc(F)c(F)c3)[C@H]2C1=O (stereo partly drawn) was read as MBD2 inh inactive and UHRF1 MBD2 ctr inactive.
`O=C(CCc1nc(-c2ccc(Cl)cc2)no1)OCc1ccc(Br)cc1` gave MBD2 inh 15, Beta2AR agonist inactive, UHRF1 MBD2 ctr 28, Rin1-Abl PPI inh inactive, Arr AP2 block inactive, ABHD5-PLIN5 inh inactive, UHRF1 DNA bind inactive and MBD2 confirm inactive.
For NC(N)=N/N=C/c1ccc(OCc2ccccc2)c(OCc2ccccc2)c1 the results were MBD2 inh inactive, Beta2AR agonist inactive, UHRF1 MBD2 ctr inactive, Rin1-Abl PPI inh inactive, Arr AP2 block inactive and ABHD5-PLIN5 inh inactive.
Screening O=C1CCC[C@H]2Cc3nc4cc5c(cc4cc3C[C@]23CCCN13)OCO5 returned MBD2 inh inactive and UHRF1 MBD2 ctr inactive.
For CCCCCN1CCCCC(NC(=O)c2ccc(F)c(F)c2)C1=O (stereo not drawn) the results were MBD2 inh inactive and UHRF1 MBD2 ctr inactive.
COc1ccc(C)cc1NS(=O)(=O)c1ccc(NC(=O)CN(c2cc([N+](=O)[O-])ccc2C)S(C)(=O)=O)cc1 was read as MBD2 inh inactive, Beta2AR agonist inactive, UHRF1 MBD2 ctr inactive, Rin1-Abl PPI inh inactive, Arr AP2 block inactive and ABHD5-PLIN5 inh inactive.
`O=C(CCc1ccccc1)N[C@H]1[C@@H](OC(=O)c2cccnc2)CCC[C@]12C(=O)N(Cc1ccccc1)c1ccccc12` gave MBD2 inh 17.1, UHRF1 MBD2 ctr inactive, UHRF1 DNA bind inactive and MBD2 confirm inactive.
For Cc1ccc2nc(-c3ccc(NC(=O)CSc4nnc(-c5cc(C)[nH]n5)n4N)cc3)sc2c1 the results were MBD2 inh inactive and UHRF1 MBD2 ctr inactive.
`O=C(NNC(=O)c1ccccc1F)c1cccc(-n2cccc2)c1` gave MBD2 inh 24.4, Beta2AR agonist inactive, UHRF1 MBD2 ctr 45.8, Rin1-Abl PPI inh inactive, Arr AP2 block inactive, ABHD5-PLIN5 inh inactive, UHRF1 DNA bind 45.8 and MBD2 confirm 33.5.
CC1CCCCC1NC(=O)CSc1nncs1 (stereo not drawn) was read as MBD2 inh 14, Beta2AR agonist inactive, UHRF1 MBD2 ctr inactive, Rin1-Abl PPI inh inactive, Arr AP2 block inactive, ABHD5-PLIN5 inh inactive, UHRF1 DNA bind inactive and MBD2 confirm inactive.
`O=C(CCc1ccccc1)N[C@H]1[C@H](OCc2ccccc2)CCC[C@@]12C(=O)N(Cc1ccccc1)c1ccc(-c3ccsc3)cc12` gave MBD2 inh 15.3, UHRF1 MBD2 ctr inactive, UHRF1 DNA bind inactive and MBD2 confirm inactive.
For Cn1cccc1CC(=O)NN=C/C=C\c1ccco1 the results were MBD2 inh 66, UHRF1 MBD2 ctr 85, UHRF1 DNA bind inactive and MBD2 confirm inactive.
Screening COc1ccccc1-c1ccc(/C=C2\C=CC(=O)O2)o1 returned MBD2 inh 15.0, Beta2AR agonist inactive, UHRF1 MBD2 ctr 26.8, Rin1-Abl PPI inh inactive, Arr AP2 block inactive, ABHD5-PLIN5 inh inactive, UHRF1 DNA bind inactive and MBD2 confirm inactive.
Screening O=C(Nc1cc(S(=O)(=O)N2CCCCCC2)ccc1OCC(F)(F)F)c1ccc(=O)[nH]c1 returned MBD2 inh inactive, Beta2AR agonist inactive, UHRF1 MBD2 ctr inactive, Rin1-Abl PPI inh inactive, Arr AP2 block inactive and ABHD5-PLIN5 inh inactive.
Screening O=C1CCC(=O)c2ccc3c4c(ccc1c24)CC3 returned MBD2 inh 36, Beta2AR agonist inactive, UHRF1 MBD2 ctr 66, Rin1-Abl PPI inh inactive, Arr AP2 block inactive, ABHD5-PLIN5 inh inactive, UHRF1 DNA bind inactive and MBD2 confirm inactive.
Screening CCN(C(=O)CSc1nnc(-c2cccnc2)n1Cc1ccco1)c1ccccc1 returned MBD2 inh inactive and UHRF1 MBD2 ctr inactive.
`COc1ccc(Br)cc1/C=c1\sc2nc(-c3ccco3)nn2c1=O` gave MBD2 inh 23, Beta2AR agonist inactive, UHRF1 MBD2 ctr 71, Rin1-Abl PPI inh inactive, Arr AP2 block inactive, ABHD5-PLIN5 inh inactive, UHRF1 DNA bind 22 and MBD2 confirm inactive.
Screening CCOc1ccc(S(=O)(=O)Nc2cc(SCC(=O)O)c(O)c3ccccc23)cc1 returned MBD2 inh inactive, Beta2AR agonist inactive, UHRF1 MBD2 ctr inactive, Rin1-Abl PPI inh inactive, Arr AP2 block inactive and ABHD5-PLIN5 inh inactive.
For O=C(COC(=O)c1ccccc1)Nc1ncc([N+](=O)[O-])s1 the results were MBD2 inh 15, Beta2AR agonist inactive, UHRF1 MBD2 ctr 44, Rin1-Abl PPI inh inactive, Arr AP2 block inactive, ABHD5-PLIN5 inh inactive, UHRF1 DNA bind 48 and MBD2 confirm 18.
Screening COC(=O)c1cc(C(=O)OCC(=O)NC(=O)NCc2ccccc2)cc([N+](=O)[O-])c1 returned MBD2 inh 17, Beta2AR agonist inactive, UHRF1 MBD2 ctr inactive, Rin1-Abl PPI inh inactive, Arr AP2 block inactive, ABHD5-PLIN5 inh inactive, UHRF1 DNA bind inactive and MBD2 confirm inactive.
